Assay results taken from publication PMC4561207 (Child's nervous system : ChNS : official journal of the …, 2015).

Tests used:
primary CNS tumor = experiment: MR diffusion and permeability perfusion imaging of tumor; format: in vivo, human
[1] = tested on: Plasma VEGF, bFGF, endostatin and IL8 and urine MMPs; experiment: Pharmacodynamic biomarkers in plasma and urine; format: in vivo, human; conditions: baseline vs day 7–14 of cycle 1, or baseline vs end of cycle 2
Outline: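 Plasma VEGF, bFGF, endostatin and IL8 and urine MMPs were measured by human immunoassays before course 1, once on days 7–14 of course 1, at each MRI scan, and at discontinuation or completion. The fold change was calculated as the later-timepoint value divided by the earlier-timepoint value.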

[2] = adults treated with a 5 mg flat dose; cited from earlier work
[3] = tested on: progressive glioblastoma multiforme; conditions: adults, therapy initiated at 45mg; cited from earlier work
[4] = Steady-state plasma pharmacokinetics, day 28 of course 1; format: in vivo, human
[5] = pediatric MTD of 12mg/m^2/day; cited from earlier work
Phase I dose escalation = format: in vivo

Q: Which “change in two dimensional mean permeability values” (primary CNS tumor; baseline to course 1 day 7–14, p=0.0469) does the source give for COc1cc2c(Oc3ccc4[nH]c(C)cc4c3F)ncnc2cc1OCCCN1CCCC1 [cediranib, Cediranib] here?
A: suggested a decrease from baseline

Q: And the “change in 2D permeability and 3D permeability values” (primary CNS tumor; baseline to end of course 2, p=0.0078 each)?
A: suggested a decrease from baseline

Q: What about the “changes in MMP-9, MMP-9 Dimers or MMP-9/NGAL” value [1] of the same compound?
A: No significant changes

Q: What about the “steady-state systemic exposure (AUC)” value [2] of the same compound?
A: 226 ng·h/mL

Q: And the 6-month progression-free survival [3]?
A: 26%

Q: What about the “radiographic response, patients” value [3] of the same compound?
A: 57%

Q: What about the “Css,min, median” value ([4]; 20mg/m^2 QD, day 28 pre-dose trough) of the same compound?
A: 11.5 ng/mL

Q: And the “Css,max, median” value ([4]; day 28, steady state, plasma)?
A: 48.0 ng/mL

Q: And the Tmax ([4]; human, plasma, oral)?
A: 2 to 6 h

Q: And the AUC ([4]; human, plasma, oral, 32 mg/m2, steady-state AUC0—tlast, 32mg/m^2 QD, n=2)?
A: 892 ng·h/mL

Q: What about the AUC ([4]; human, plasma, oral, 32 mg/m2, steady-state AUC0—tlast, range, 32mg/m^2 QD, n=2) of the same compound?
A: 522 to 1260 ng·h/mL

Q: What about the AUC ([4]; human, plasma, oral, 40 mg/m2, steady-state AUC0—tlast, 40mg/m^2 QD, n=1) of the same compound?
A: 770 ng·h/mL

Q: What about the “median AUC(0-inf)” value [5] of the same compound?
A: 900 ng·h/mL

Q: What about the “median Cmax” value [5] of the same compound?
A: 67 ng/mL

Q: And the MTD (Phase I dose escalation; Stratum II (patients receiving EIACD), maximum dose tested 20mg/m^2/d)?
A: not achieved

Q: What about the DLTs identified (Phase I dose escalation; human, in vivo) of the same compound?
A: 8
